Results from the RNAGym collection of RNA variant scans (doi:10.1126/science.aae0568).
Fewer inactive variants are shown than the library holds.

B1: tRNA (parent)
chain: GUUCCGUUGGCGUAAUGGUAACGCGUCUCCCUCCUAAGGAGAAGACUGCGGGUUCGAGUCCCGUACGGAACG

Variants of: B1
Assay: yeast fitness relative to wild type (ratio to wild type); higher = fitter; tRNA-Arg(CCU), competitive growth, 37 C, YPD
Procedure, shortened: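 Variants of the tRNA-Arg(CCU) gene were chemically synthesised with a 3% per-site mutation rate across 69 sites and placed at the native genomic locus in Saccharomyces cerevisiae. Six parallel replicates of the pooled strains were competed in YPD at 37°C for 24 hours, and gene amplicons from the start and end populations were read by 100-nucleotide paired-end sequencing. Darwinian fitness relative to wild type was derived from changes in genotype frequencies. Genotypes required ≥ 100 starting reads, and estimates < 0.5 were set to 0.5.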

Going from C5G G9C A43G A69G to C5G C55U, the yeast fitness rises from ≤ 0.5 to 0.791.

C5G C49G G51A and C5G C30G G67A A70U cannot be ordered by yeast fitness: ≤ 0.5 for the first, ≤ 0.5 for the second.

Going from C5G C33A A37C C61U C62A to C5G C24G C30G C31U U35A A36U G44A G63C, the yeast fitness rises from ≤ 0.5 to 0.966.

First: C5G C31A A36C A43C C55G
Second: C5G C27U C49A U54C C60G
The yeast fitness of the first is higher: 1.06 for the first, ≤ 0.5 for the second.

First: C5G G10A
Second: C5G C30U C31G
The yeast fitness of the first is higher: 0.804 for the first, 0.79 for the second.

Going from C5G C24A A42U A57C U64A to C5G C30G G38C G56C, the yeast fitness rises from ≤ 0.5 to 0.621.

First: C5G C30A
Second: C5G C62G A65U
The yeast fitness of the first is higher: 0.736 for the first, ≤ 0.5 for the second.

C5G C34A C49U and C5G G9C U47C A65U cannot be ordered by yeast fitness: ≤ 0.5 for the first, ≤ 0.5 for the second.

First: C5G C27U G51A
Second: C5G C46U U53A
The yeast fitness of the first is lower: ≤ 0.5 for the first, 0.529 for the second.

Going from C5G C31A C66G to C5G C49A U64C, the yeast fitness rises from ≤ 0.5 to 0.621.

First: C5G C29U A43C
Second: C5G C22U U26G U32A U35A A69C
The yeast fitness of the first is higher: 0.537 for the first, ≤ 0.5 for the second.

C5G C22G A45G A65U and C5G C62G U64A cannot be ordered by yeast fitness: ≤ 0.5 for the first, ≤ 0.5 for the second.

Going from C5G C22A U26C C33G to C5G C27A C49A, the yeast fitness falls from 0.564 to ≤ 0.5.

C5G C30U A40G C55U and C5G G9C A36G C46U cannot be ordered by yeast fitness: ≤ 0.5 for the first, ≤ 0.5 for the second.

C5G C27U C34A G51A and C5G C49G U53A cannot be ordered by yeast fitness: ≤ 0.5 for the first, ≤ 0.5 for the second.

Going from C5G C33A U64A to C5G C55G A65C, the yeast fitness rises from ≤ 0.5 to 0.531.

C5G G6A A15G and C5G C34G C49U G50A cannot be ordered by yeast fitness: ≤ 0.5 for the first, ≤ 0.5 for the second.

Going from C5G G6C C34U G38C to C5G C31U A36C G38A, the yeast fitness falls from 0.749 to 0.557.

First: C5G C31U C33U A57U
Second: C5G C31U A37G
The yeast fitness of the first is lower: ≤ 0.5 for the first, 0.592 for the second.

Compared with C5G C22A C31U G50U C60U, C5G C11U is higher in yeast fitness: ≤ 0.5 for the first, 0.886 for the second.

First: C5G G6A U26C G52A
Second: C5G C29A C30U U35A C55G G56C
The yeast fitness of the first is higher: 0.619 for the first, ≤ 0.5 for the second.

Compared with C5G C22G C62A, C5G C29G G41C A57U is lower in yeast fitness: 0.509 for the first, ≤ 0.5 for the second.

C5G C22U C31G C60A and C5G C30U U32A C49G cannot be ordered by yeast fitness: ≤ 0.5 for the first, ≤ 0.5 for the second.

Compared with C5G C24U G56C, C5G C31A A45U is higher in yeast fitness: ≤ 0.5 for the first, 0.584 for the second.

Going from C5G G6C G38C G58U to C5G G9A C27G, the yeast fitness falls from 0.551 to 0.544.

C5G C22U U28G and C5G C27G C55G cannot be ordered by yeast fitness: ≤ 0.5 for the first, ≤ 0.5 for the second.

Compared with C5G C66A A69U, C5G C29U A37G A65G is lower in yeast fitness: 0.574 for the first, ≤ 0.5 for the second.

First: C5G C61A C62U A65U A69C
Second: C5G C22U C29G
The yeast fitness of the first is lower: ≤ 0.5 for the first, 0.659 for the second.

First: C5G C30A C31A C49U C55G
Second: C5G C24U A43U C55U G68C
The yeast fitness of the first is higher: 0.544 for the first, ≤ 0.5 for the second.

Going from C5G G6A to C5G C66G, the yeast fitness rises from 0.659 to 0.781.

C5G C24G C49U G58A G63A and C5G C24U C46A G68U cannot be ordered by yeast fitness: ≤ 0.5 for the first, ≤ 0.5 for the second.

First: C5G C29A U53C C62A G67A
Second: C5G C29A G52A
The yeast fitness of the first is lower: ≤ 0.5 for the first, 0.695 for the second.

Compared with C5G C22A U26C C33G U64A G67C, C5G C33G A40U is lower in yeast fitness: 0.544 for the first, ≤ 0.5 for the second.

Going from C5G G9C A20U A21G C24G C27G to C5G G9C G58C, the yeast fitness falls from 0.577 to ≤ 0.5.

C5G C22A C33G U35A C55U and C5G G6A C29U C31G C33G G38A U59G cannot be ordered by yeast fitness: ≤ 0.5 for the first, ≤ 0.5 for the second.

Compared with C5G C62A, C5G C62U is higher in yeast fitness: 0.697 for the first, 0.79 for the second.

First: C5G C55A C62U
Second: C5G C61U U64G
The yeast fitness of the first is lower: 0.546 for the first, 0.87 for the second.

Going from C5G C24G C34G C46U C61A A70U to C5G C61U A69U, the yeast fitness rises from ≤ 0.5 to 0.775.

C5G C61U A69C and C5G G9C A42G cannot be ordered by yeast fitness: ≤ 0.5 for the first, ≤ 0.5 for the second.

Going from C5G C29G U32A A37U to C5G G10A A37C G56A, the yeast fitness rises from ≤ 0.5 to 0.567.

Compared with C5G C49A, C5G C49G is higher in yeast fitness: 0.624 for the first, 0.84 for the second.

Compared with C5G G9C U13C A21G, C5G G6A G50C is higher in yeast fitness: ≤ 0.5 for the first, 0.608 for the second.

C5G C61A G63C and C5G C22A U26C C33G G63A cannot be ordered by yeast fitness: ≤ 0.5 for the first, ≤ 0.5 for the second.

Going from C5G C29U C66U to C5G C29U C31G G44C, the yeast fitness falls from 0.57 to 0.556.

Going from C5G G9C A40U C66G to C5G C11U G25C, the yeast fitness rises from ≤ 0.5 to 0.571.

C5G C46G C49G C62A and C5G C29G C66A cannot be ordered by yeast fitness: ≤ 0.5 for the first, ≤ 0.5 for the second.

C5G C33G A40U A65C and C5G C29U G44C cannot be ordered by yeast fitness: ≤ 0.5 for the first, ≤ 0.5 for the second.

Compared with C5G C27G C29U A45G C49A C66U, C5G C27U G41C A57C is higher in yeast fitness: ≤ 0.5 for the first, 0.565 for the second.

Compared with C5G G6C A15G C62U A65C, C5G C30G C61G is lower in yeast fitness: 0.6 for the first, ≤ 0.5 for the second.

C5G C34G C46U C49U and C5G C22U A37G G50C cannot be ordered by yeast fitness: ≤ 0.5 for the first, ≤ 0.5 for the second.

Compared with C5G G6A C29U C33G G38A U59G, C5G C30U U47A G51A A57G is lower in yeast fitness: 0.562 for the first, ≤ 0.5 for the second.

Going from C5G C55U A69U to C5G G9A G25C C27U G56A, the yeast fitness rises from ≤ 0.5 to 0.6.

C5G C22U A36C A42G and C5G C30G C66A cannot be ordered by yeast fitness: ≤ 0.5 for the first, ≤ 0.5 for the second.

C5G C61G A69G and C5G G6A C30G cannot be ordered by yeast fitness: ≤ 0.5 for the first, ≤ 0.5 for the second.

Going from C5G C24U C66A to C5G C27U, the yeast fitness rises from ≤ 0.5 to 0.651.

Compared with C5G C27A, C5G C30A A40G A70U is lower in yeast fitness: 0.709 for the first, ≤ 0.5 for the second.

First: C5G C46U A57C
Second: C5G C11U A14G G25C C29G
The yeast fitness of the first is higher: 0.552 for the first, ≤ 0.5 for the second.

C5G C11U U47A G68C and C5G C33A C34G G50A cannot be ordered by yeast fitness: ≤ 0.5 for the first, ≤ 0.5 for the second.

C5G C27U G44C G48C and C5G C29G C46G cannot be ordered by yeast fitness: ≤ 0.5 for the first, ≤ 0.5 for the second.

First: C5G C31U U32C
Second: C5G C11G U35C
The yeast fitness of the first is higher: 0.659 for the first, 0.643 for the second.

Going from C5G C11U C34A U47A to C5G G9C A20U A21G C24G C27G G68A, the yeast fitness falls from 0.528 to ≤ 0.5.

First: C5G C11U A21G C60A
Second: C5G C31U C49G
The yeast fitness of the first is lower: ≤ 0.5 for the first, 0.576 for the second.

Compared with C5G C24U A45G, C5G C22G C55A A65U is lower in yeast fitness: 0.799 for the first, 0.63 for the second.

Compared with C5G C22G G39C A57U, C5G G6C C49A is lower in yeast fitness: 0.723 for the first, ≤ 0.5 for the second.

Going from C5G C29A C31A to C5G G6C G48A, the yeast fitness rises from 0.714 to 1.06.

Going from C5G C34G C62U to C5G C34G C61A, the yeast fitness falls from 0.531 to ≤ 0.5.

Compared with C5G G6A C29G, C5G C29U A40G A57G is lower in yeast fitness: 0.533 for the first, ≤ 0.5 for the second.

C5G C27G C33U G56A U64C A69U and C5G C24G G50A C60U A69U cannot be ordered by yeast fitness: ≤ 0.5 for the first, ≤ 0.5 for the second.

C5G G9C G67A and C5G C66A A69G A70C cannot be ordered by yeast fitness: ≤ 0.5 for the first, ≤ 0.5 for the second.

C5G C30U U32C G44C and C5G C22G A36C cannot be ordered by yeast fitness: ≤ 0.5 for the first, ≤ 0.5 for the second.

First: C5G C34A A36U G51C G56A
Second: C5G G9C A65U
The yeast fitness of the first is higher: 0.797 for the first, 0.555 for the second.

C5G C31A A37C G48A G58C G68C and C5G C22U C62A A65C cannot be ordered by yeast fitness: ≤ 0.5 for the first, ≤ 0.5 for the second.

Going from C5G C30U G50C to C5G C29A G58C U64G, the yeast fitness rises from ≤ 0.5 to 0.545.

Compared with C5G C27U G41C, C5G C30U G67C is higher in yeast fitness: ≤ 0.5 for the first, 0.938 for the second.

First: C5G C24G C27G C60U
Second: C5G C61G A65C
The yeast fitness of the first is higher: 0.627 for the first, ≤ 0.5 for the second.

Compared with C5G C34A G39C G52A G58A, C5G C34A A36C A42G is lower in yeast fitness: 0.532 for the first, ≤ 0.5 for the second.

C5G C30U C31G C46U and C5G C29U A37U G38C cannot be ordered by yeast fitness: ≤ 0.5 for the first, ≤ 0.5 for the second.

First: C5G C31G
Second: C5G C31A
The yeast fitness of the first is higher: 0.824 for the first, 0.79 for the second.

Compared with C5G C30G C33G A37U C61G, C5G G9C A43G is higher in yeast fitness: ≤ 0.5 for the first, 0.667 for the second.

Compared with C5G C31U G52A, C5G C31G A57C is lower in yeast fitness: 0.612 for the first, 0.502 for the second.

C5G C27G U32C C33U G56A A69U and C5G G9C A40C G58A cannot be ordered by yeast fitness: ≤ 0.5 for the first, ≤ 0.5 for the second.

Compared with C5G C22A G25A A37U, C5G C30A A36G A45C A69U is lower in yeast fitness: 0.596 for the first, ≤ 0.5 for the second.

C5G C30U A36U G51C and C5G C49A G63A cannot be ordered by yeast fitness: ≤ 0.5 for the first, ≤ 0.5 for the second.

C5G C31G A42U gave a yeast fitness of 0.623.
